The values that follow come from ChEMBL document CHEMBL1142431, “Benzodioxoles: novel cannabinoid-1 receptor inverse agonists for the treatment of obesity” (J Med Chem, 2008).

pEC50, pKi: −log10 of the molar value. Active and inactive are the calls of the source. The calls are words filed in the database; no cut-off is given here.

Data set [1] has as its system Rattus norvegicus. Nature of the data set: Reduction in body fat in po dosed diet-induced obesity Sprague-Dawley rat model. In kind it is functional, organism-based. Put shortly:
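Sprague-Dawley rats fed HFD from 3 weeks of age for 10 weeks; high responders (body weight exceeding chow controls by >2 SD) grouped n = 9. After 3 days gavage adaptation, daily oral dosing at 5:00 p.m. for 2 weeks in 7.5% gelatine/0.62% NaCl in water, 2 mL/kg. Fat and lean mass by MRI before and at end of treatment.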

Data set [2] deals with T1, Cannabinoid receptor 1 (Homo sapiens, UniProt P21554). Kind of data set: Activity at human CB1R expressed in HEK293 cells assessed as intracellular cAMP level. The data set is classed as functional, cell-based.
T1 sequence (P21554 whole entry): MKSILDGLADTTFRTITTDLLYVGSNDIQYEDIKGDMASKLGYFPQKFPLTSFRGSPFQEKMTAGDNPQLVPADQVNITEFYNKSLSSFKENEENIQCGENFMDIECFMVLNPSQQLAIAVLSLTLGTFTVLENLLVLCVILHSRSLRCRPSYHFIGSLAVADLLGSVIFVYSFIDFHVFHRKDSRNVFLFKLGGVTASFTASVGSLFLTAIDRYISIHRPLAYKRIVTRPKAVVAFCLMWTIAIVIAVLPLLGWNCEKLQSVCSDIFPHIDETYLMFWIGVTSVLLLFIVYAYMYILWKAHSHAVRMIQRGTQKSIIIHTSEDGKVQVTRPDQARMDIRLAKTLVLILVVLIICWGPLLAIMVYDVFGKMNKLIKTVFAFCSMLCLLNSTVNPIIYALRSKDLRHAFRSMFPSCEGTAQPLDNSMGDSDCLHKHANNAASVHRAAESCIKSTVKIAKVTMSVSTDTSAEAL
Data set [3] addresses T1, Cannabinoid receptor 1. Nature of the data set: biochemical. The data set is classed as cell-based, HEK293.
Data set [4] relates to Mus musculus. Nature of the data set: Reversal of CP-55940-induced hypothermia in NMRI mouse assessed as rectal temperature at 30 mg/kg, ip. In kind it is functional. The procedure, abridged:
(§1)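 Mice housed eight per group, eight per dose, habituated at least 2 h. Test compound in 0.3% Tween 80 (10 mL/kg) given 90 min before CP 55940 (0.3 mg/kg iv, same vehicle). Body temperature read 20 min before compound, just before CP 55940, and 20 min after it.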

Data set [5] in a line: Clearance in human liver microsomes. The data set is classed as ADME, Microsome. The settings on record: liver microsomes. Put shortly:
(§2)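 Test compound at 2 µM incubated with liver microsomes (0.5 mg protein/mL) in 50 mM potassium phosphate pH 7.4 at 37 °C. Reaction started with an NADPH-generating system (glucose-6-phosphate 3.2 mM, NADP 2.6 mM, MgCl2 6.5 mM). Six samples over 30 min, quenched in methanol with internal standard, then LC-MS/MS for substrate depletion. CLint taken from the first-order decay, normalized to protein.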

For data set [6], the system named is Mus musculus. Kind of data set: Reversal of CP-55940-induced hypothermia in NMRI mouse assessed as rectal temperature at 30 mg/kg, po. Also on record: dose 30 mg/kg. The data set is classed as functional, organism-based. Put shortly: as §1
The nature of data set [7]: Clearance in rat liver microsomes. The data set is classed as ADME, Microsome. The settings on record: liver microsomes. The procedure, abridged:
as §2

Data set [8] relates to Mus musculus. Nature of the data set: Reversal of CP-55940-induced hypothermia in po dosed NMRI mouse assessed as rectal temperature. The settings on record: read-out: ID50 (the source's name). The data set is classed as functional. The procedure, abridged: as §1
Data set [9] deals with Cannabinoid receptor 2 (Homo sapiens, UniProt P34972). Nature of the data set: Binding affinity to human CB2R.
Cannabinoid receptor 2, sequence (P34972 whole entry): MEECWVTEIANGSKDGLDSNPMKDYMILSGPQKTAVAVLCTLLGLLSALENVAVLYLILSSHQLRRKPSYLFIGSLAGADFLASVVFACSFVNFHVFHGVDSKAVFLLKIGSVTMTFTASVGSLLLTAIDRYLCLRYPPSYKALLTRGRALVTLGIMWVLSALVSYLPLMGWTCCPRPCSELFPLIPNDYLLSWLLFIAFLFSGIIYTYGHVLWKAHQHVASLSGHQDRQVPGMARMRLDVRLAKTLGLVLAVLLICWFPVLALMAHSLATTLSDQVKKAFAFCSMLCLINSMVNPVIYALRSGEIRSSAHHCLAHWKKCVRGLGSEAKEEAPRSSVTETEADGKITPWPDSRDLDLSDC

In the case of `Cc1c(C(=O)NN2CCCCC2)nn(-c2ccc(Cl)cc2Cl)c1-c1ccc(Cl)cc1`, the outcome in data set [1] was Active.

Regarding `O=C(c1ccc2c(c1)OC(c1ccccc1)(c1ccccc1)O2)N1CCOCC1`, the pEC50 in [2] was 6.11. Further, the pKi in data set [3] was 7.30.

Compound `Fc1ccc(C2(c3ccc(F)cc3)Oc3cc(F)c(CN4CCOCC4)cc3O2)cc1` showed a pKi in data set [3] of less than 6.00.

In the case of `O=S(=O)(c1cc2c(cc1F)OC(c1ccc(F)cc1F)(c1ccc(F)cc1F)O2)N1CCC(F)(F)CC1`, the outcome in data set [4] and in [6] was inactive. Moreover, the pEC50 in [2] was 8.52. Besides, the microsomal CLint in [5] is 271 µL/min/mg; in [7] it was 287 µL/min/mg. This compound had a pKi in data set [3] of 8.52.

With `O=C(c1cc2c(cc1F)OC(c1ccccc1)(c1ccccc1)O2)N1CCCCC1`, in data set [2], the pEC50 is 8.92. Further, the microsomal CLint worked out at 50 µL/min/mg in data set [5] and 486 µL/min/mg in data set [7]. This compound also had a pKi in data set [3] of 7.96.

`O=S(=O)(c1cc2c(cc1F)OC(c1ccc(F)cc1)(c1ccc(Cl)cc1Cl)O2)N1CCOCC1` (stereo unspecified): the ED50 in data set [8] is 16 mg/kg. Besides, in data set [2], the pEC50 is 8.52. The microsomal CLint in data set [5] worked out at 20 µL/min/mg; in data set [7], 53 µL/min/mg. For the same compound, in data set [3], the pKi is 8.05.

In turn, `O=C(c1cc2c(cc1F)O[C@@](c1ccc(F)cc1)(c1ccc(Cl)cc1Cl)O2)N1CCOCC1` showed a pKi in data set [3] of 7.46.

In [3], `O=C(c1cc2c(cc1F)OC(c1ccc(F)cc1)(c1ccc(F)cc1)O2)N1CCOCC1` showed a pKi of 7.74.

As for `O=C(c1cc2c(cn1)OC(c1ccccc1)(c1ccccc1)O2)N1CCCCC1`, the negative-log Ki (pKi) in [3] was 7.89.

As for `O=C(c1cc2c(cc1Cl)OC(c1ccccc1)(c1ccccc1)O2)N1CCOCC1`, the values for the microsomal CLint in data set [5] and in [7] were 44 µL/min/mg and 388 µL/min/mg, respectively. This compound also had a pKi in data set [3] of 6.67.

Turning to `N#Cc1cc2c(cc1C(=O)N1CCOCC1)OC(c1ccccc1)(c1ccccc1)O2`, the pKi in data set [3] was 6.56.

`O=C(c1cc2c(cc1Br)OC(c1ccccc1)(c1ccccc1)O2)N1CCOCC1`: in [3], the pKi was 6.06.

As for `O=C(c1cc2c(cc1F)OC(c1ccc(F)cc1)(c1ccc(F)cc1)O2)N1CCCCC1`, the pEC50 in [2] was 7.14. Further, the microsomal CLint in data set [5] came out at 48 µL/min/mg; in data set [7], 81 µL/min/mg. The compound also gave a pKi in data set [3] of 8.15.

As for `O=C(c1cc2c(cc1F)OC(c1ccc(F)cc1F)(c1ccc(F)cc1F)O2)N1CCC(F)(F)CC1`, the pEC50 in data set [2] was 8.70. In addition, the microsomal CLint in [5] came out at 17 µL/min/mg; in data set [7], 5 µL/min/mg. This compound gave a pKi in data set [3] of 8.22.

`Cc1cc2c(cc1C(=O)N1CCOCC1)OC(c1ccccc1)(c1ccccc1)O2` had a pKi in data set [3] of 6.29.

For the compound `O=C(c1ccc2c(c1)OC(c1ccc(F)cc1)(c1ccc(Cl)cc1Cl)O2)N1CCOCC1` (stereo unspecified), the negative logarithm of the EC50 (pEC50) in data set [2] was 6.81. Also, the microsomal CLint in [5] stood at 19 µL/min/mg; in [7], 4 µL/min/mg. Besides, the pKi in data set [3] was 7.52.

As to `O=C(c1cc2c(cc1F)OC(c1ccccc1)(c1ccccc1)O2)N1CCOCC1`, the pEC50 in data set [2] was 7.59. In addition, the microsomal CLint in [5] was 33 µL/min/mg; in data set [7] it was 272 µL/min/mg. In data set [3], the pKi is 7.82.

`O=S(=O)(c1ccc2c(c1)OC(c1ccccc1)(c1ccccc1)O2)N1CC=C(c2ccc(F)cc2)CC1`: the outcome in data set [4] was inactive. Also, the pKi in [9] is less than 5.00; in data set [3], 7.89.

For `O=C(c1cc2c(cc1F)OC(c1ccc(F)cc1F)(c1ccc(F)cc1F)O2)N1CCOCC1`, the ED50 in [8] amounted to 8 mg/kg. The pEC50 in [2] is 8.40. In addition, the microsomal CLint in data set [5] was determined as 96 µL/min/mg; in data set [7], 30 µL/min/mg. Also, the pKi in [3] is 8.15.

As for `O=C(c1cc2c(cc1F)OC(c1ccc(F)cc1)(c1ccc(Cl)cc1Cl)O2)N1CCOCC1` (stereo unspecified), the ED50 in data set [8] was determined as 5 mg/kg. For the same compound, in [2], the negative-log EC50 (pEC50) was 7.96. Further, the intrinsic metabolic clearance (microsomal CLint) in data set [5] worked out at 10 µL/min/mg; in data set [7] it was 22 µL/min/mg. In data set [3], this compound gave a pKi of 8.40.

Turning to `O=C(c1cc2c(cc1F)OC(c1ccccc1F)(c1ccc(Cl)cc1Cl)O2)N1CCOCC1` (stereo unspecified), the ED50 in data set [8] stood at 6 mg/kg. The pEC50 in data set [2] was 8.70. For the same compound, the values for the microsomal CLint in data set [5] and in data set [7] were 21 µL/min/mg and 123 µL/min/mg, respectively. For the same compound, in [3], the pKi was 8.40.

As for `O=C(c1ccc2c(c1)OC(c1ccccc1)(c1ccccc1)O2)N1CCCCC1`, the outcome in [4] was inactive. Besides, the microsomal CLint in [5] was 53 µL/min/mg; in data set [7], 673 µL/min/mg. Also, in [3], the pKi is 7.55.

As for `O=S(=O)(c1ccc2c(c1)OC(c1ccccc1)(c1ccccc1)O2)N1CCCCC1`, the result in data set [4] was inactive. The microsomal CLint in [5] was 137 µL/min/mg; in data set [7], 549 µL/min/mg. The compound further gave a pKi in [3] of 7.42.

With `O=S(=O)(c1cc2c(cc1F)OC(c1ccc(F)cc1F)(c1ccc(F)cc1F)O2)N1CCOCC1`, the outcome in [4] and in data set [6] was inactive. Besides, the pEC50 in data set [2] was 7.96. The microsomal CLint in data set [5] is 102 µL/min/mg; in [7], 149 µL/min/mg. This compound gave a pKi in data set [3] of 7.60.

In data set [3], `O=C(CC(c1ccccc1)c1ccccc1)N1CC=C(c2ccc(Cl)cc2)CC1` showed a pKi of 5.82.

With `COc1ccc(C2(c3ccc(Cl)cc3Cl)Oc3cc(F)c(C(=O)N4CCCCC4)cc3O2)cc1` (stereo unspecified), the ED50 in data set [8] was 8 mg/kg. Also, in data set [2], the pEC50 was 8.30. The intrinsic metabolic clearance (microsomal CLint) was 34 µL/min/mg in data set [5] and 88 µL/min/mg in data set [7]. In data set [3], this compound showed a pKi of 8.70.

In the case of `O=C(c1cc2c(cc1F)OC(c1ccc(F)cc1)(c1ccc(Cl)cc1Cl)O2)N1CCCCC1` (stereo unspecified), the pEC50 in [2] is 8.30. Besides, the microsomal CLint in data set [5] is 31 µL/min/mg; in data set [7], 89 µL/min/mg. Moreover, the pKi in data set [3] is 8.40.

For `O=C(c1cc2c(cc1F)OC(c1ccc(F)cc1F)(c1ccc(F)cc1F)O2)N1CCCCC1`, the pEC50 in [2] is 8.70. Moreover, the microsomal CLint turned out to be 34 µL/min/mg in data set [5] and 122 µL/min/mg in [7]. Also, the pKi in data set [3] is 9.00.

In data set [3], `CCCCCn1cc(C(=O)c2ccc3ccccc3c2)c2ccc(S(C)(=O)=O)cc21` showed a pKi of 6.96.
